Inconclusive results are not listed.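 The calls were made as follows, unless noted: active = cell viability at or below a set limit in both duplicate runs, the limit being the all-compound median minus 4 SD (cut at about 23% in these data, passing the limit was not always enough); inconclusive = no clear call, values can overlap the other calls; inactive = the rest.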
What was measured:
[1] = S. cerevisiae growth inhibition in permissive medium (OD615), pilot counter-assay for S. cerevisiae lifespan shortening project, permissive growth control (AID 705;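 active = growth inhibition above 25% in both replicates, a cutoff set 3 SD above the mean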); details: OD615, 24 h, at 10 µM, hits give high values
Summary of the method: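 System: Engineered DeaD yeast | Buffer or medium: SC raffinose/galactose permissive medium | Doses: 10 µM single dose, 0.25% DMSO | Times: 24 h exposure, 30 °C | Measured by: OD615 turbidity read | Read-out: Yeast growth inhibition indicated by reduced 24 h OD615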

[2] = S. cerevisiae growth inhibition in restrictive medium, OD615, pilot screen, restrictive growth control, yeast lifespan reduction project (AID 706;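 active = growth inhibition above a set limit, 3 SD over mean compound inhibition, in both replicates, cut at about 43% in these data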;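 also: modified DeaD lifespan yeast strain shifted to restrictive glucose medium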); details: OD615, 48 h, at 10 µM, hits give high values
Summary of the method: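 Assay system: engineered S. cerevisiae DeaD strain; Buffer or medium: CSMM-D glucose medium; Dosing: 10 µM compound, 0.25% DMSO; Times: cell pre-growth 4 h, compound exposure 48 h, 30 °C; Detection: absorbance (optical density) measured at 615 nm.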

[3] = doxorubicin toxicity protection in MRP-1 cells – H69AR cells, CellTiter-Glo, duplicate, MRP-1 activator project, pilot screen (AID 807;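 active = viability increase at or above a cutoff of the median across tested compounds plus 3 SD, cut at about 8.5% in these data, passing the limit was not always enough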;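 also: compound pretreatment 18-22 h then 72 h combined with doxorubicin; 0% = doxorubicin alone and 100% = vehicle without doxorubicin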); details: H69AR viability with doxorubicin, CellTiter-Glo luminescence; at 10 µM; hits give high values
[4] = viability of HCT116 without oncogenic beta-catenin – human colon tumor cells, pilot screen (AID 823); details: HCT116 beta-catenin knockout viability, CellTiter-Glo, 60 h; at 10 µM; hits give low values;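 also: 0% = wells killed by 20 µM Hyamine and 100% = untreated DMSO cell wells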
[5] = viability of PTEN-null HCT116 cells – cell-based, HCT116 clonal line, CellTiter-Glo, pilot screen (AID 824;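 active = viability at or below 27.92% in each of two runs, the all-compound median minus 4 SD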;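 also: 0% = 20 µM Hyamine control and 100% = vehicle cell control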); details: HCT116 PTEN-deleted viability, 60 h, at 10 µM, hits give low values
[6] = RAM pathway blockade in budding yeast – dse1pr::URA3 reporter, 5-FOA selection, pilot screen (AID 869;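 active = inhibition over a set limit, the all-compound mean plus 3 SD, in both replicate runs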;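 also: 0% = DMSO wells with no growth and 100% = 10 µM 1-NA-PP1 with full growth; RAM network block rescues cells from 5-FOA so hits raise OD615 growth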); details: S. cerevisiae dse1pr::URA3 5-FOA growth, OD615, 2 d; at 10 µM; hits give high values; strain carries analog-sensitive mutant Cbk1 kinase
[7] = RAM signaling pathway blockade in yeast – S. cerevisiae, Pdr1DBD-CYC8 efflux-inhibited sensitized strain, primary screen (AID 1298;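 active = RAM network inhibition above 8.4% in each of two replicates, 3 SD over the compound average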;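 also: 0% = DMSO untreated cells without growth and 100% = 10 µM 1-NA-PP1 full growth; higher means more yeast growth rescued from 5-FOA killing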); details: S. cerevisiae cbk1-as DSE1-URA3 strain, 5-FOA growth OD615, 2 d; at 50 µM; hits give high values

CSc1nc(C)nc2c1c(=O)n(C)c(=O)n2C
inactive: growth inhibition [1] 9.37% | growth inhibition [2] 6.23% | viability increase [3] -1.42% | viability [4] 108% | viability [5] 94.2% | inhibition [6] 0.68% | RAM network inhibition [7] 0.26%

COc1ccccc1NC(=O)Cn1cnc2c(oc3ccccc32)c1=O
inactive: growth inhibition [1] -11.8% | growth inhibition [2] -11.6% | viability increase [3] -1.93% | viability [4] 107% | viability [5] 100% | inhibition [6] 1.6% | RAM network inhibition [7] -1.27%

O=C(Cn1nc(Cc2cccnc2)c2ccccc2c1=O)NCC1COc2ccccc2O1 (stereo unspecified)
inactive: growth inhibition [1] 3.08% | growth inhibition [2] -0.92% | viability increase [3] -1.71% | viability [4] 90.5% | viability [5] 95.3% | inhibition [6] 1.99% | RAM network inhibition [7] 0.96%

O=C(c1ccccc1)C(Sc1ncn[nH]1)c1ccccc1 (stereo unspecified)
inactive: growth inhibition [1] -8.75% | growth inhibition [2] 0.305% | viability increase [3] 5.4% | viability [4] 92.5% | viability [5] 85.7% | inhibition [6] 1.1% | RAM network inhibition [7] 2.92%

O=C(C1CC(c2ccc(F)cc2)=NO1)N1CCN(Cc2ccccc2)CC1 (stereo unspecified)
inactive: growth inhibition [1] -0.77% | growth inhibition [2] -2.39% | viability increase [3] -1.28% | viability [4] 96.2% | viability [5] 101% | inhibition [6] 1.8% | RAM network inhibition [7] 2.3%

CCOc1ccc(NC(=O)CN2C(=O)COc3ccc(Cl)cc32)cc1
inactive: growth inhibition [1] -17% | growth inhibition [2] -12.8% | viability increase [3] 3.8% | viability [4] 97.4% | viability [5] 90.1% | inhibition [6] 2.06% | RAM network inhibition [7] 6.61%

COC(=O)C(C(=O)OC)C(C(=O)OC)C(C(=O)OC)C(=O)OC
inactive: growth inhibition [1] -6.07% | growth inhibition [2] -6.78% | viability increase [3] -1.54% | viability [4] 97.2% | viability [5] 92.6% | inhibition [6] 0.42% | RAM network inhibition [7] -1.61%

CCOc1ccc(NC(=O)CSc2nc3c(c(=O)n2C)SC(C)C3)cc1 (stereo unspecified)
inactive: growth inhibition [1] -13.6% | growth inhibition [2] -13.2% | viability increase [3] -0.83% | viability [4] 93.5% | viability [5] 91.6% | inhibition [6] 4.75% | RAM network inhibition [7] 5.69%

CCOc1ccc(NC(=O)c2ccc(N)cc2)cc1
inactive: growth inhibition [1] -1.98% | growth inhibition [2] -14.4% | viability increase [3] -2.73% | viability [4] 91.8% | viability [5] 89.2% | inhibition [6] 2.77% | RAM network inhibition [7] 2.88%

CC(=O)N1CCC(C(=O)Nc2ccccc2)(N(Cc2ccccc2)C(=O)c2cccnc2)CC1
inactive: growth inhibition [1] -2.38% | growth inhibition [2] 4.33% | viability increase [3] -0.15% | viability [4] 95.7% | viability [5] 86.7% | inhibition [6] 1.47% | RAM network inhibition [7] -1.39%

CC1CCCN(C(=O)c2ccc3c(c2)C(=O)N(CCC2=CCCCC2)C3=O)C1 (stereo unspecified)
inactive: growth inhibition [1] -5.42% | growth inhibition [2] -30.7% | viability increase [3] -0.25% | viability [4] 87.5% | viability [5] 83.8% | inhibition [6] 0.28% | RAM network inhibition [7] 3.27%

Cn1c(CCNC(=O)C(C)(C)C)nc2ccccc21
inactive: growth inhibition [1] -4.42% | growth inhibition [2] -7.26% | viability increase [3] 0.98% | viability [4] 95.3% | viability [5] 98.5% | inhibition [6] 2.58% | RAM network inhibition [7] 4.43%

O=C(NCCCN1CCOCC1)NC12CC3CC(CC(C3)C1)C2
inactive: growth inhibition [1] -1.84% | growth inhibition [2] 2.31% | viability increase [3] -0.98% | viability [4] 104% | viability [5] 105% | inhibition [6] 0.625% | RAM network inhibition [7] 0.01%

O=C(CSc1oc(-c2ccco2)nc1S(=O)(=O)c1ccc(Cl)cc1)NCC1CCCO1 (stereo unspecified)
inactive: growth inhibition [1] 1.39% | growth inhibition [2] 2.77% | viability increase [3] -1.13% | viability [4] 96.9% | viability [5] 95.1% | inhibition [6] -0.09% | RAM network inhibition [7] 1.57%

Cc1nc2sc(C(c3ccco3)N3CCN(c4ccccc4)CC3)c(O)n2n1 (stereo unspecified)
inactive: growth inhibition [1] -2.19% | growth inhibition [2] -0.705% | viability increase [3] 3.13% | viability [4] 97.3% | viability [5] 101% | inhibition [6] 1.73% | RAM network inhibition [7] 3%

CN1C(=O)CS(=O)c2ccc(C(=O)NC3CC3)cc21 (stereo unspecified)
inactive: growth inhibition [1] 1.7% | growth inhibition [2] -0.875% | viability increase [3] -2.2% | viability [4] 99.4% | viability [5] 95.4% | inhibition [6] 2.25% | RAM network inhibition [7] -1.59%

CCC(C(=O)OC)n1cnc2c(nnn2-c2cccc(Cl)c2)c1=O (stereo unspecified)
inactive: growth inhibition [1] -3.35% | growth inhibition [2] -0.405% | viability increase [3] 1.21% | viability [4] 100% | viability [5] 92.1% | inhibition [6] 0.145% | RAM network inhibition [7] 4.91%

Cn1c(NC(=O)c2cc(Cl)ccc2Cl)cc(=O)n(C)c1=O
inactive: growth inhibition [1] 4.47% | growth inhibition [2] 3.21% | viability increase [3] -2.52% | viability [4] 99.9% | viability [5] 94.7% | inhibition [6] 1.17% | RAM network inhibition [7] 1.45%

O=C(CSc1ccc2nnc(-c3ccc(F)cc3)n2n1)N1CCOCC1
inactive: growth inhibition [1] -5.25% | growth inhibition [2] -2.17% | viability increase [3] -2.97% | viability [4] 105% | viability [5] 96.6% | inhibition [6] 0.08% | RAM network inhibition [7] 0.47%

CCCCNC(=O)CS(=O)Cc1nc(-c2cccc(C)c2)oc1C (stereo unspecified)
inactive: growth inhibition [1] -13.2% | growth inhibition [2] -6.67% | viability increase [3] -2.67% | viability [4] 96.2% | viability [5] 98.1% | inhibition [6] 1.14% | RAM network inhibition [7] 0.26%

Cc1cc(NS(=O)(=O)c2ccc(NC(=O)CCCC(=O)O)cc2)nc(C)n1
inactive: growth inhibition [1] -5.33% | growth inhibition [2] -3.05% | viability increase [3] -1.07% | viability [4] 102% | viability [5] 92.2% | inhibition [6] -0.135% | RAM network inhibition [7] 3.87%

CCn1c(=NC(=O)CN2C(=O)CCC2=O)sc2c(OC)ccc(OC)c21
inactive: growth inhibition [1] -5.83% | growth inhibition [2] -14.7% | viability increase [3] -2.94% | viability [4] 87.4% | viability [5] 96% | inhibition [6] 2.75% | RAM network inhibition [7] 6.17%

O=C1c2ccccc2C(Nc2ccc(Cl)cn2)N1c1ccccn1 (stereo unspecified)
inactive: growth inhibition [1] -15.4% | growth inhibition [2] 0.32% | viability increase [3] -4.01% | viability [4] 75.1% | viability [5] 81.1% | inhibition [6] 2.39% | RAM network inhibition [7] 8.97%

CCc1c(C)nc(SCCOc2ccc(OC)cc2)[nH]c1=O
inactive: growth inhibition [1] -12.6% | growth inhibition [2] -9.17% | viability increase [3] -0.04% | viability [4] 108% | viability [5] 93.9% | inhibition [6] -0.015% | RAM network inhibition [7] 1.64%

CCCn1cc(S(=O)(=O)CC(=O)Nc2ccc(OC)cc2OC)c2ccccc21
inactive: growth inhibition [1] -7.84% | growth inhibition [2] 6.44% | viability increase [3] -1.59% | viability [4] 97.9% | viability [5] 96.4% | inhibition [6] 2.81% | RAM network inhibition [7] -0.12%

CN(C)S(=O)(=O)c1ccc(C(=O)Nc2ccccn2)cc1
inactive: growth inhibition [1] -10.3% | growth inhibition [2] -19.3% | viability increase [3] -0.7% | viability [4] 96.6% | viability [5] 89.2% | inhibition [6] 1.31% | RAM network inhibition [7] -1.36%

CC(Oc1ccccc1F)C(=O)NCCN1CCCCC1 (stereo unspecified)
inactive: growth inhibition [1] -9.04% | growth inhibition [2] -8.32% | viability increase [3] -0.4% | viability [4] 91.9% | viability [5] 93.6% | inhibition [6] 0.865% | RAM network inhibition [7] 3.01%

COc1ccc(-c2nn(CC(=O)N(C)C)c(=O)c3ccccc23)cc1
inactive: growth inhibition [1] -7.62% | growth inhibition [2] -6.71% | viability increase [3] -1.08% | viability [4] 99.8% | viability [5] 86.4% | inhibition [6] 1.01% | RAM network inhibition [7] 0.6%

COc1ccc(C2OC(=O)CC2C(=O)N2CCN(c3cc(Cl)ccc3C)CC2)cc1OC (stereo unspecified)
inactive: growth inhibition [1] -0.42% | growth inhibition [2] 4.67% | viability increase [3] -2.26% | viability [4] 96.8% | viability [5] 95.5% | inhibition [6] 0.44% | RAM network inhibition [7] 2.7%

Cc1nnc(NC(=O)CSc2nnc(Cc3cccn3C)n2-c2cccc(C(F)(F)F)c2)s1
inactive: growth inhibition [1] -1.29% | growth inhibition [2] 13.7% | viability increase [3] -3.3% | viability [4] 98.8% | viability [5] 94% | inhibition [6] 0.075% | RAM network inhibition [7] 3.85%

COC(=O)c1cnn2c(C)c(Cc3cccc(F)c3)c(C)nc12
inactive: growth inhibition [1] -5.12% | growth inhibition [2] -16% | viability increase [3] -5.7% | viability [4] 92.3% | viability [5] 80.9% | inhibition [6] 1.53% | RAM network inhibition [7] 2.9%

N#Cc1nc(-c2ccccc2F)oc1NCCN1CCOCC1
inactive: growth inhibition [1] -19.2% | growth inhibition [2] -36.8% | viability increase [3] -1.89% | viability [4] 104% | viability [5] 95% | inhibition [6] 1.17% | RAM network inhibition [7] 0.32%

Cc1ccc2cc(-c3noc(C4CCCO4)n3)c(=O)[nH]c2c1 (stereo unspecified)
inactive: growth inhibition [1] -12.5% | growth inhibition [2] -7.12% | viability increase [3] -0.44% | viability [4] 108% | viability [5] 100% | inhibition [6] 0.82% | RAM network inhibition [7] 4.44%

From PubChem BioAssay
